Laboratory results: ChEMBL document CHEMBL4145676, “Mathematical and Structural Characterization of Strong Nonadditive Structure-Activity Relationship Caused by Protein Conformational Changes” (J Med Chem, 2018)

test: Inhibition of GST tagged PDE2 (unknown origin) assessed as reduction in FAM-cAMP hydrolysis pre-incubated for 5 mins before FAM-cAMP addition and measured after 30 mins by IMAP assay; design: species or system Homo sapiens
How it was run: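 Compound added from 1 mM DMSO stock, 5 min at rt. FAM-cAMP then added at 200 nM final, 30 min at rt. Stopped with IMAP Tb binding reagent, 1 h at rt. Plate reader read-out gives pIC50, run in quadruplicate.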

Point of comparison: Cc1nc2ccc(C(=O)NCC(C)C)cc2n2c(-c3cc(OCC(C)C)ccc3Cl)nnc12, pIC50 9.29. Against it:
- Cc1nc2ccc(C(=O)NC(C)C)cc2n2c(-c3ccccc3Cl)nnc12 — higher, 9.57
- COc1ccc(Cl)c(-c2nnc3c(C)nc4ccc(C(=O)NC(C)C)cc4n23)c1 — lower, 8.96
- Cc1nc2ccc(C(=O)NC(C)(C)C)cc2n2c(-c3cc(F)ccc3Cl)nnc12 — within 0.2 log units, 9.3
- COc1ccc(Cl)c(-c2nnc3c(C)nc4ccc(C(=O)NCC(C)C)cc4n23)c1 — within 0.2 log units, 9.42
- Cc1nc2ccc(C(=O)NC(C)(C)C)cc2n2c(-c3ccccc3Cl)nnc12 — within 0.2 log units, 9.47
- Cc1nc2ccc(C(=O)NC(C)C)cc2n2c(-c3cc(F)ccc3Cl)nnc12 — within 0.2 log units, 9.17
- CNC(=O)c1ccc2nc(C)c3nnc(-c4cc(OC(C)C)ccc4Cl)n3c2c1 — within 0.2 log units, 9.16
- Cc1nc2ccc(C(=O)NC(C)C)cc2n2c(-c3cc(OC(C)(C)C)ccc3Cl)nnc12 — within 0.2 log units, 9.1
- COc1ccc(Cl)c(-c2nnc3c(C)nc4ccc(C(=O)NC56CC7CC(CC(C7)C5)C6)cc4n23)c1 — higher, 9.49
- CNC(=O)c1ccc2nc(C)c3nnc(-c4cc(OC(C)(C)C)ccc4Cl)n3c2c1 — within 0.2 log units, 9.16
- Cc1nc2ccc(C(=O)NC34CC5CC(CC(C5)C3)C4)cc2n2c(-c3ccccc3Cl)nnc12 — higher, 9.77
- Cc1nc2ccc(C(=O)NC(C)(C)C)cc2n2c(-c3cc(OCC(C)C)ccc3Cl)nnc12 — lower, 8.75
- Cc1nc2ccc(C(=O)NC34CC5CC(CC(C5)C3)C4)cc2n2c(-c3cc(OCC(C)C)ccc3Cl)nnc12 — lower, 7.74
- Cc1nc2ccc(C(=O)NC(C)(C)C)cc2n2c(-c3cc(OC(C)C)ccc3Cl)nnc12 — lower, 8.3
- CNC(=O)c1ccc2nc(C)c3nnc(-c4cc(F)ccc4Cl)n3c2c1 — lower, 8.69
- CNC(=O)c1ccc2nc(C)c3nnc(-c4cc(OCC(C)C)ccc4Cl)n3c2c1 — higher, 9.61
- Cc1nc2ccc(C(=O)NC34CC5CC(CC(C5)C3)C4)cc2n2c(-c3cc(F)ccc3Cl)nnc12 — higher, 9.58
- Cc1nc2ccc(C(=O)NC34CC5CC(CC(C5)C3)C4)cc2n2c(-c3cc(OC(C)(C)C)ccc3Cl)nnc12 — lower, 7.58
- Cc1nc2ccc(C(=O)NC(C)(C)C)cc2n2c(-c3cc(OC(C)(C)C)ccc3Cl)nnc12 — lower, 8.35
- CNC(=O)c1ccc2nc(C)c3nnc(-c4ccccc4Cl)n3c2c1 — lower, 8.55
- CNC(=O)c1ccc2nc(C)c3nnc(-c4cc(OC)ccc4Cl)n3c2c1 — lower, 8.74
- Cc1nc2ccc(C(=O)NCC(C)C)cc2n2c(-c3cc(F)ccc3Cl)nnc12 — within 0.2 log units, 9.37
- Cc1nc2ccc(C(=O)NC(C)C)cc2n2c(-c3cc(OC(C)C)ccc3Cl)nnc12 — lower, 8.99
- Cc1nc2ccc(C(=O)NCC(C)C)cc2n2c(-c3cc(OC(C)C)ccc3Cl)nnc12 — lower, 8.93
- Cc1nc2ccc(C(=O)NC34CC5CC(CC(C5)C3)C4)cc2n2c(-c3cc(OC(C)C)ccc3Cl)nnc12 — lower, 7.94
- Cc1nc2ccc(C(=O)NC(C)C)cc2n2c(-c3cc(OCC(C)C)ccc3Cl)nnc12 — within 0.2 log units, 9.46
- Cc1nc2ccc(C(=O)NCC(C)C)cc2n2c(-c3cc(OC(C)(C)C)ccc3Cl)nnc12 — lower, 8.88
- Cc1nc2ccc(C(=O)NCC(C)C)cc2n2c(-c3ccccc3Cl)nnc12 — higher, 9.52
- COc1ccc(Cl)c(-c2nnc3c(C)nc4ccc(C(=O)NC(C)(C)C)cc4n23)c1 — lower, 9
